Test results published in ChEMBL document CHEMBL2034932, “2-Anilino-4-(benzimidazol-2-yl)pyrimidines--a multikinase inhibitor scaffold with antiproliferative activity toward cancer cell lines” (Eur J Med Chem, 2012).
pIC50: −log10 of the molar value. The source made the active and inactive calls. The rule behind the calls is not given here.

Experiments:
[1] = biological target: T1, RAC-alpha serine/threonine-protein kinase (Homo sapiens, UniProt P31749); test: Inhibition of recombinant AKT1 using GSK3 as substrate assessed as inhibition of [33P]Phosphate incorporation into substrate after 80 mins by scintillation counting
How it was run: (§1)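 Recombinant AKT1 was assayed radiometrically with [33P]-ATP (about 5×10^5 cpm/well) and GSK3(14-27) substrate at 2000 ng/50 µL. Buffer was 60 mM HEPES-NaOH pH 7.5 with 3 mM MgCl2 and 3 mM MnCl2, and compound was added in 10% DMSO. After 80 min at 30 °C the reaction was stopped with 2% phosphoric acid, washed with 0.9% NaCl and 33P incorporation counted by scintillation.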

Aurora kinase B [2] = biological target: T2, Aurora kinase B (Homo sapiens, UniProt Q96GD4); test: Inhibition of recombinant Aurora B using tetra(LRRWSLG) as substrate assessed as inhibition of [33P]Phosphate incorporation into substrate after 80 mins by scintillation counting
T2 sequence (Q96GD4 whole entry): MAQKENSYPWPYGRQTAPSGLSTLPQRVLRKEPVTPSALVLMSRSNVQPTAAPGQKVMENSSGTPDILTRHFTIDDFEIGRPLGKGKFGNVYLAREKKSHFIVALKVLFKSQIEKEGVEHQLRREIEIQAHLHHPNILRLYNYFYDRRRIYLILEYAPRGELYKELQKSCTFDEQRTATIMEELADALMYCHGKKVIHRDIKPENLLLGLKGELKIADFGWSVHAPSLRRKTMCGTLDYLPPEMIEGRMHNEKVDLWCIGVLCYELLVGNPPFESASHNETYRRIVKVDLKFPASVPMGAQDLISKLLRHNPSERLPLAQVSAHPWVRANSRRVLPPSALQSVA

Focal adhesion kinase 1 [3] = biological target: T3, Focal adhesion kinase 1 (Homo sapiens, UniProt Q05397); test: Inhibition of recombinant FAK using poly(Glu,Tyr)4 as substrate assessed as inhibition of [33P]Phosphate incorporation into substrate after 80 mins by scintillation counting
[4] = biological target: T4, Vascular endothelial growth factor receptor 2 (Homo sapiens, UniProt P35968); test: Inhibition of recombinant VEGFR2 using poly(Glu,Tyr)4 as substrate assessed as inhibition of [33P]Phosphate incorporation into substrate after 80 mins by scintillation counting
[5] = biological target: T5, Serine/threonine-protein kinase PLK1 (Homo sapiens, UniProt P53350); test: Inhibition of recombinant PLK1 using RBERCHKtide as substrate assessed as inhibition of [33P]Phosphate incorporation into substrate after 80 mins by scintillation counting
T5 sequence (P53350 whole entry): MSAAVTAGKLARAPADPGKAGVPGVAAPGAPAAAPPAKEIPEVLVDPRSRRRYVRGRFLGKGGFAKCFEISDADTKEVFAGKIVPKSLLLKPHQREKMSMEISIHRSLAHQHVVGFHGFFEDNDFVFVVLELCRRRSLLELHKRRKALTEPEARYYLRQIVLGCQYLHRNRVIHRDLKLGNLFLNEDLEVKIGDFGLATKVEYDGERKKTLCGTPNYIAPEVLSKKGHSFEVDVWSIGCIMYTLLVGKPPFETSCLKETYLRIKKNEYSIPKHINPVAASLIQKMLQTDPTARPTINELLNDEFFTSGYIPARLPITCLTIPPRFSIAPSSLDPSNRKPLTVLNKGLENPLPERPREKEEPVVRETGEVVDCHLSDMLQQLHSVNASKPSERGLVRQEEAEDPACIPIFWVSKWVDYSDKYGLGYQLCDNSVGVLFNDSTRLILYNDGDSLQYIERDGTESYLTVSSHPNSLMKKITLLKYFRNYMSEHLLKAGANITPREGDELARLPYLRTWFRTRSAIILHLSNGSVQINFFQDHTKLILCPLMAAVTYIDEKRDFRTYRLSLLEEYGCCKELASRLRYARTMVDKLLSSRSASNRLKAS
How it was run: (§2)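 PLK1 (recombinant) was phosphorylating RBER-CHKtide at 2000 ng/50 µL with [33P]-ATP (about 5×10^5 cpm/well). Buffer was 60 mM HEPES-NaOH pH 7.5 with 3 mM MgCl2 and 3 mM MnCl2. After 80 min at 30 °C, 2% phosphoric acid stopped the reaction and wells were washed with saline. Incorporated 33P was counted, with residual activity relative to enzyme-free and inhibitor-free controls.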

[6] = biological target: T1, RAC-alpha serine/threonine-protein kinase; test: Inhibition of recombinant AKT1 using GSK3 as substrate assessed as inhibition of [33P]Phosphate incorporation into substrate at <10 uM after 80 mins by scintillation counting
How it was run: as §1, with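 “scintillation. Residual activity was set against no-enzyme and no-inhibitor controls.” for “scintillation.”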

Aurora kinase B [7] = biological target: T2, Aurora kinase B; test: Inhibition of recombinant Aurora B using tetra(LRRWSLG) as substrate assessed as inhibition of [33P]Phosphate incorporation into substrate at <10 uM after 80 mins by scintillation counting
How it was run: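 Recombinant Aurora B was assayed with [33P]-ATP (about 5×10^5 cpm/well) and tetra(LRRWSLG) substrate at 500 ng/50 µL. Buffer was 60 mM HEPES-NaOH pH 7.5 with 3 mM MgCl2 and 3 mM MnCl2. Incubation ran 80 min at 30 °C and was stopped with 2% phosphoric acid, then washed with saline. Bound 33P was counted by scintillation, with activity normalised to no-enzyme (0%) and no-inhibitor (100%) controls.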

Focal adhesion kinase 1 [8] = biological target: T3, Focal adhesion kinase 1; test: Inhibition of recombinant FAK using poly(Glu,Tyr)4 as substrate assessed as inhibition of [33P]Phosphate incorporation into substrate at <10 uM after 80 mins by scintillation counting
How it was run: (§3)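 FAK and VEGF-R2 were each tested as recombinant kinase with poly(Glu,Tyr)4:1 substrate at 125 ng/50 µL and [33P]-ATP (about 5×10^5 cpm/well). Buffer was 60 mM HEPES-NaOH pH 7.5 with 3 mM MgCl2 and 3 mM MnCl2. Reactions ran 80 min at 30 °C and were quenched with 2% phosphoric acid and washed with 0.9% NaCl. Scintillation counts were normalised between no-enzyme and uninhibited controls.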
Target sequence in this assay (Q05397 2-1052 limits assumed): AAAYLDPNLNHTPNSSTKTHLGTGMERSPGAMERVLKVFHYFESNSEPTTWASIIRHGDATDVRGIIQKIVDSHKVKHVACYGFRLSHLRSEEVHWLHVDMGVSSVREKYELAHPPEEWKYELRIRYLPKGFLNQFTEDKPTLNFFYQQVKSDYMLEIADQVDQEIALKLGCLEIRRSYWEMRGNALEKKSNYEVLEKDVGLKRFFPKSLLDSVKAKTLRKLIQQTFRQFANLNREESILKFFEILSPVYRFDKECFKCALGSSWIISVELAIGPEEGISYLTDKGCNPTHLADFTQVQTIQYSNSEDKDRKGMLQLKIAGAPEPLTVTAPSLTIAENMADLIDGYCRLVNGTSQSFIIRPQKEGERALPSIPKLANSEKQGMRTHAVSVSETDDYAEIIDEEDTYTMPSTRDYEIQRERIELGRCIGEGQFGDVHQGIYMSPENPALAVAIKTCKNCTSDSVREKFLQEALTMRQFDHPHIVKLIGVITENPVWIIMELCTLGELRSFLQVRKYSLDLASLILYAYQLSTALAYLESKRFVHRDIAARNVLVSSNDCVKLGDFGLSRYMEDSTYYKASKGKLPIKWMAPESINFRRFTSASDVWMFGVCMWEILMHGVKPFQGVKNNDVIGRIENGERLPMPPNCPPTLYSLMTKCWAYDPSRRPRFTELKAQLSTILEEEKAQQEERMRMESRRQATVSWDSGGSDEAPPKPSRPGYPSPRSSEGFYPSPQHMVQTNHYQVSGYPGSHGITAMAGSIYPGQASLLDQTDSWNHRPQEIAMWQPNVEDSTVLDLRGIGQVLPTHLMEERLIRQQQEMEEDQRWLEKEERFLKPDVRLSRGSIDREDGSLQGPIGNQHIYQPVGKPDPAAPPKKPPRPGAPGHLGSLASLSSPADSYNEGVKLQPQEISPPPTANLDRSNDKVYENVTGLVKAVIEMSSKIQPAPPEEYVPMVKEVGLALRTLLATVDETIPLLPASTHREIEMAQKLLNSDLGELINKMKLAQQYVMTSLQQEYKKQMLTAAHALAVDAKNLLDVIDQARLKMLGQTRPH

[9] = biological target: T4, Vascular endothelial growth factor receptor 2; test: Inhibition of recombinant VEGFR2 using poly(Glu,Tyr)4 as substrate assessed as inhibition of [33P]Phosphate incorporation into substrate at <10 uM after 80 mins by scintillation counting; how it was run: as §3
[10] = biological target: T5, Serine/threonine-protein kinase PLK1; test: Inhibition of recombinant PLK1 using RBERCHKtide as substrate assessed as inhibition of [33P]Phosphate incorporation into substrate at <10 uM after 80 mins by scintillation counting; how it was run: as §2
[11] = biological target: T6, NUAK family SNF1-like kinase 1 (Homo sapiens) (UniProt O60285); test: Inhibition of recombinant ARK5 at <10 uM by radiometric kinase assay
T6 sequence (whole entry): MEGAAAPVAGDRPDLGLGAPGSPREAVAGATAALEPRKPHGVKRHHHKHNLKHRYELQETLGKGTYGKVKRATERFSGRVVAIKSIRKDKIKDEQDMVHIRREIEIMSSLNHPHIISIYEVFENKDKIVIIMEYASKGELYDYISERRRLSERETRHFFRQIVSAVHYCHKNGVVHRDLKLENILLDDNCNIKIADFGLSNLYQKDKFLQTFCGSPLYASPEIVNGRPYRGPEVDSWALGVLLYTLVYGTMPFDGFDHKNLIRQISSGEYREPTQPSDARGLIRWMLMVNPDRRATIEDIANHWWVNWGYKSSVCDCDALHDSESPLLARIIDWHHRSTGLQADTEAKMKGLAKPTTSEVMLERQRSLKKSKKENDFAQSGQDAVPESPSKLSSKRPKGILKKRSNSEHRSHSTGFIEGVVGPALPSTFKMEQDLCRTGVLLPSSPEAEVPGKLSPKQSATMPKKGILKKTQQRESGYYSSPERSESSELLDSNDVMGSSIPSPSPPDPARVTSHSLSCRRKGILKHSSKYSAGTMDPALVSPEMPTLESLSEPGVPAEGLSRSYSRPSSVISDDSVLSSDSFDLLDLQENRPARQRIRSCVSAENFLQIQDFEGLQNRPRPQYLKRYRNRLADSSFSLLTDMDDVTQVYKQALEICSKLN
How it was run: (§4)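 Recombinant kinases were tested in a radiometric 33P-ATP assay in 60 mM HEPES-NaOH pH 7.5 with 3 mM MgCl2 and 3 mM MnCl2, with compound added in 10% DMSO. Incubation was 80 min at 30 °C, stopped with 2% phosphoric acid and washed. 33P incorporation was scintillation-counted, and activity was scaled between no-enzyme and no-inhibitor controls.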

[12] = biological target: Tyrosine-protein kinase receptor UFO (Homo sapiens) (UniProt P30530); test: Inhibition of recombinant AXL at <10 uM by radiometric kinase assay; how it was run: as §4
Chain of Tyrosine-protein kinase receptor UFO (Homo sapiens) (P30530 whole entry): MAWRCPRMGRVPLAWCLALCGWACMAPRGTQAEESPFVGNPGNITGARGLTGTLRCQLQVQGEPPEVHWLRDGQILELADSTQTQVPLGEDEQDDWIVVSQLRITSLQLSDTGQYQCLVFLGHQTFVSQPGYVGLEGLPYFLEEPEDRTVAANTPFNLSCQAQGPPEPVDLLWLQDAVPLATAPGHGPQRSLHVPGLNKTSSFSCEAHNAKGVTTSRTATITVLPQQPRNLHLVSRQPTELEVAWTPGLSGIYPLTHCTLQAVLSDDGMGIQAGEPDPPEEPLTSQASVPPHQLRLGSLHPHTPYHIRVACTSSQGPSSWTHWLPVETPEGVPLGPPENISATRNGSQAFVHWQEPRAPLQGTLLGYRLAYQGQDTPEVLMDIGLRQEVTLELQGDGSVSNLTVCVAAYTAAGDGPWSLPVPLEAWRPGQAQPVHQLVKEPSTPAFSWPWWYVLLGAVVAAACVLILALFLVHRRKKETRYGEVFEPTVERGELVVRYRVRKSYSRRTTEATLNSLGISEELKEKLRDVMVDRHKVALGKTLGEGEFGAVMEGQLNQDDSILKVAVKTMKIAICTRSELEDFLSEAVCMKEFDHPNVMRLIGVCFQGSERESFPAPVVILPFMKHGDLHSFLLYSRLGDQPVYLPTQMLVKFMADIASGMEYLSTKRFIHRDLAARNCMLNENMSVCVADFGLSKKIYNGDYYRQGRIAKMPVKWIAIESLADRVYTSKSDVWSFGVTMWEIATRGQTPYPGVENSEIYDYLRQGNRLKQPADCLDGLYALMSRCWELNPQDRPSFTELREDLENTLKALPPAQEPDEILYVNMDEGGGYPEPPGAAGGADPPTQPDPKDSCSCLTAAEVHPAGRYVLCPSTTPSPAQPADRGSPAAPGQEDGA

[13] = biological target: Insulin-like growth factor 1 receptor (Homo sapiens) (UniProt P08069); test: Inhibition of recombinant IGF1R at <10 uM by radiometric kinase assay; how it was run: as §4
[14] = biological target: Hepatocyte growth factor receptor (Homo sapiens) (UniProt P08581); test: Inhibition of recombinant MET at <10 uM by radiometric kinase assay; how it was run: as §4
Chain of Hepatocyte growth factor receptor (Homo sapiens) (P08581 whole entry): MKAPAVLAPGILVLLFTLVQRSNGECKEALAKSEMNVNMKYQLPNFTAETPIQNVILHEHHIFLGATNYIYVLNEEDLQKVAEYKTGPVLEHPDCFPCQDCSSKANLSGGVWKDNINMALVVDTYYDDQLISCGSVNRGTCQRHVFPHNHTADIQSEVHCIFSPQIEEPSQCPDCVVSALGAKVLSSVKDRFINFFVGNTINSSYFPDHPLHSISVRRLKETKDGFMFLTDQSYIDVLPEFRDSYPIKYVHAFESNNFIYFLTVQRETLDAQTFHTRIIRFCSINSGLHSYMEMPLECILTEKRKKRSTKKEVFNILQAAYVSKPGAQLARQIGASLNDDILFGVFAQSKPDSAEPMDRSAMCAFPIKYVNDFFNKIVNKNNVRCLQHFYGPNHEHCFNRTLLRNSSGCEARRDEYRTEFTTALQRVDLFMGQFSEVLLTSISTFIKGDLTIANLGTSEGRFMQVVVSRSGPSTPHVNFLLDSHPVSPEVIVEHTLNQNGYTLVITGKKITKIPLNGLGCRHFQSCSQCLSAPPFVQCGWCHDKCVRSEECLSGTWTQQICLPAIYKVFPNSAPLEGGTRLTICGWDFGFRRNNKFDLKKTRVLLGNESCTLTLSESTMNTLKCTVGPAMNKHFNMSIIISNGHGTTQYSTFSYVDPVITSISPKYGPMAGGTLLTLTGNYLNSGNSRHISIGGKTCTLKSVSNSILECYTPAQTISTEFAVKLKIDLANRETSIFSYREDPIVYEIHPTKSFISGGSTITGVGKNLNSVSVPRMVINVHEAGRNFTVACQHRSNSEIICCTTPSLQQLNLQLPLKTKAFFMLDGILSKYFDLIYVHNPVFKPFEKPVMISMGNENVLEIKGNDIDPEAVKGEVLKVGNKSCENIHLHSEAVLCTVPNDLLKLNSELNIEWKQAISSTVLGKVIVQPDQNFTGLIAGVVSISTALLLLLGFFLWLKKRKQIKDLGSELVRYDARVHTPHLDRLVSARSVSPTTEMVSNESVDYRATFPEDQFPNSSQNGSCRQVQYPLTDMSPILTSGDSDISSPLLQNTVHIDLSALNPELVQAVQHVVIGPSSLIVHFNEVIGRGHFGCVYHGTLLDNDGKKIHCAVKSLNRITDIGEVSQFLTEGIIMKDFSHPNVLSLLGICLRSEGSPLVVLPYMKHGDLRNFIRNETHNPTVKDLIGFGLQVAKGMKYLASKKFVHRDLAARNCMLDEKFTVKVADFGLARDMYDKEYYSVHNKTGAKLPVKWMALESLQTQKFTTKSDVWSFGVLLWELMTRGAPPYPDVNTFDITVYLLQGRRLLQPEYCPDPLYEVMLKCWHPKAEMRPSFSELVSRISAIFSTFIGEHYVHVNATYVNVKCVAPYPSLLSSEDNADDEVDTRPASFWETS

[15] = biological target: Serine/threonine-protein kinase N1 (Homo sapiens) (UniProt Q16512); test: Inhibition of recombinant PRK1 at <10 uM by radiometric kinase assay; how it was run: as §4
[16] = biological target: Proto-oncogene tyrosine-protein kinase Src (Homo sapiens) (UniProt P12931); test: Inhibition of recombinant SRC at <10 uM by radiometric kinase assay; how it was run: as §4
Chain of Proto-oncogene tyrosine-protein kinase Src (Homo sapiens) (P12931 2-536 limits assumed): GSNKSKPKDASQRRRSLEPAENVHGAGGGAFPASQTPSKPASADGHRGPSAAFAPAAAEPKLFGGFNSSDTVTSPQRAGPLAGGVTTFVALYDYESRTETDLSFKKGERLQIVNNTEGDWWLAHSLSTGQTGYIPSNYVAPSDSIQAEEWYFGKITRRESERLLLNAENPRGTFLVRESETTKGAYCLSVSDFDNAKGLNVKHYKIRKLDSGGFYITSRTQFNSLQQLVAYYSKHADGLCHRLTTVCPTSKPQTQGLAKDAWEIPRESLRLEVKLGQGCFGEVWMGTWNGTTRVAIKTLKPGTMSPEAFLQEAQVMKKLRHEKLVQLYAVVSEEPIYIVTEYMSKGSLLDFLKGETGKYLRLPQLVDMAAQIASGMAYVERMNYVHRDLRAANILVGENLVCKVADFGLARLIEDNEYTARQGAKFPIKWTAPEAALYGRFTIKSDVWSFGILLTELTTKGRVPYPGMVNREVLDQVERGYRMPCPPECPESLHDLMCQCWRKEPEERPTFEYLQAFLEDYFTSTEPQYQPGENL

Compound	pIC50 [1]	pIC50 (Aurora kinase B [2])	pIC50 (Focal adhesion kinase 1 [3])	pIC50 [4]	pIC50 [5]	inhibition [6]	inhibition (Aurora kinase B [7])	inhibition (Focal adhesion kinase 1 [8])	inhibition [9]	inhibition [10]	inhibition [11]	inhibition [12]	inhibition [13]	inhibition [14]	inhibition [15]	inhibition [16]
Cn1c(-c2ccnc(Nc3ccc(O)c(Cl)c3)n2)nc2ccccc21	< 4.00	5.15	4.98	5.12	5.22											
Cn1c(-c2ccnc(Nc3ccccc3)n2)nc2ccccc21	< 4.00	< 4.00	4.42	4.87	4.22	inactive	inactive	inactive	inactive	inactive	inactive	inactive	inactive	inactive	inactive	inactive
Cc1ccc(Nc2nccc(-c3nc4ccccc4n3C)n2)cc1			4.24	4.60		inactive		inactive	inactive	inactive	inactive	inactive	inactive	inactive	inactive	inactive
Cn1c(-c2ccnc(Nc3cccc(O)c3)n2)nc2ccccc21	< 4.00	5.26	5.28	5.49	5.43											
Cn1c(-c2ccnc(Nc3ccc(Cl)cc3)n2)nc2ccccc21	4.39		4.16	4.42		inactive		inactive	inactive	inactive	inactive	inactive	inactive	inactive	inactive	inactive
Cn1c(-c2ccnc(Nc3ccc(N4CCOCC4)cc3)n2)nc2ccccc21	< 4.00	< 4.00	4.62	4.16	< 4.00	inactive	inactive	inactive	inactive	inactive	inactive	inactive	inactive	inactive	inactive	inactive
